Source: ChEMBL document CHEMBL4819129, “Design, synthesis and lipid-lowering activities of penipyridone derivatives” (Bioorg Med Chem, 2021)
Calls of active or inactive are those of the source. No cut-off for these calls is given here.

How the values were obtained:
[1] = tested on: HepG2; test: Cytotoxicity against human HepG2 cells assessed as reduction in cell viability at 100 uM by MTT assay; format: cell-based; conditions: hepg2, 100 µM
Method in brief: (§1)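 MTT viability in HepG2 seeded at 1.2 × 10⁴ cells/well, grown 24 h, then given serial dilutions from DMSO stocks (0.22 μm-filtered) in DMEM + 10% FBS, DMSO as control; 48 h at 37 °C. MTT 5 mg/mL in PBS added for 4 h, formazan dissolved in 10% SDS/0.01 N HCl, A490 read; DMSO wells = 100% viable. Mean ± SD, n = 6.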

[2] = tested on: HepG2; test: Hypolipidemic activity in human HepG2 cells assessed as inhibition of oleic acid-induced lipid accumulation at 10 uM; format: functional, cell-based
Method in brief: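 Oleic acid-induced lipid accumulation in HepG2; cells given 100 μM oleic acid with or without compound at 10 μM in DMSO; DMSO-only and OA-only controls, Simvastatin 10 μM positive control. Lipid quantified by oil red O staining. Mean ± SD, n = 4–6, at least three independent experiments.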

[3] = tested on: HepG2; test: Hypolipidemic activity against oleic acid-induced lipid accumulation in human HepG2 cell model assessed as decrease in total cholestrol level at 10 uM measured after 24 hrs; format: functional; parameters: scale not given: the % may be the effect or the level left
Method in brief: (§2)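 HepG2 in 12-well plates at 2 × 10⁵ cells/well, 37 °C; after 24 h, co-treated 24 h with 100 μmol/L oleic acid plus compound (DMSO vehicle) or Simvastatin 10 μM. Cells rinsed twice in PBS, lysed on ice 20 min, and triglyceride and total cholesterol contents measured. OA-only cells served as reference. Mean ± SD, n = 4.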

[4] = tested on: HepG2; test: Hypolipidemic activity against oleic acid-induced lipid accumulation in human HepG2 cell model assessed as decrease in triglycerides level at 10 uM measured after 24 hrs; format: functional; parameters: scale not given: the % may be the effect or the level left; method in brief: as §2
[5] = tested on: HepG2; test: Hypolipidemic activity against oleic acid-induced lipid accumulation in human HepG2 cell model assessed as decrease in total cholestrol level at 5 uM measured after 24 hrs; format: functional; parameters: scale not given: the % may be the effect or the level left; method in brief: as §2
[6] = tested on: HepG2; test: Hypolipidemic activity against oleic acid-induced lipid accumulation in human HepG2 cell model assessed as decrease in triglycerides level at 20 uM measured after 24 hrs; format: functional; parameters: scale not given: the % may be the effect or the level left; method in brief: as §2
[7] = tested on: HepG2; test: Hypolipidemic activity in human HepG2 cells assessed as inhibition of oleic acid-induced triglyceride accumulation at 10 uM after 24 hrs; format: functional, cell-based; method in brief: as §2
[8] = tested on: HepG2; test: Hypolipidemic activity in human HepG2 cells assessed as reduction in OA-induced lipid accumulation incubated for 1 hrs by Oil Red O staining based assay; format: functional, cell-based; conditions: time 24.0 hrs, in the assay text read “24 hrs” for “1 hrs”
Method in brief: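 Oil red O: HepG2 fixed in 10% neutral formalin 1 h at room temperature, PBS-washed, stained 1 h with 0.5% oil red O in 60% isopropanol, water-washed and imaged (40×). For quantification, stained lipid droplets (30 min) washed with 70% ethanol and absorbance read at 358 nm.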

[9] = tested on: HepG2; test: Cytotoxicity against human HepG2 cells assessed as reduction in cell viability at 400 uM incubated for 48 hrs by MTT assay; format: cell-based; conditions: hepg2, 48 h; method in brief: as §1
[10] = tested on: HepG2; test: Hypolipidemic activity against oleic acid-induced lipid accumulation in human HepG2 cell model assessed as decrease in total cholestrol level at 20 uM measured after 24 hrs; format: functional; parameters: scale not given: the % may be the effect or the level left; method in brief: as §2

CC(=O)O[C@@H](c1ccccc1)c1cc(=O)c(C(N)=O)cn1CCN(C)C
Activity [1]: Non-Toxic
Activity [2]: Active

CC(=O)O[C@@H](c1ccccc1)c1cc(=O)c(C(N)=O)cn1Cc1ccccc1
Activity [2]: inactive

NC(=O)c1cnc(Cc2ccccc2)cc1OCCO
Activity [1]: Non-Toxic
Activity [2]: Active

CC(=O)O[C@@H](c1ccccc1)c1cc(=O)c(C(N)=O)cn1CCN1CCCCC1
Activity [2]: Active

CCC(C)(C)C(=O)O[C@H]1C[C@@H](C)C=C2C=C[C@H](C)[C@H](CC[C@@H]3C[C@@H](O)CC(=O)O3)[C@H]21 [SIMVASTATIN]
Activity [3]: 12.1%
Activity [4]: 29.1%

CC(=O)O[C@@H](c1ccccc1)c1cc(OCCN2CCSCC2)c(C(N)=O)cn1
Activity [1]: Non-Toxic
Activity [5]: 12.8%
Activity [6]: 30.2%
Activity [2]: Active
Activity [7]: Active
Activity [8]: Dose-Dependent Effect
Activity [9]: Non-Toxic
Activity [10]: 14.8%

CC(=O)O[C@@H](c1ccccc1)c1cc(=O)c(C(N)=O)cn1Cc1cc(C(F)(F)F)cc(C(F)(F)F)c1
Activity [2]: inactive

COCCn1cc(C(N)=O)c(=O)cc1[C@@H](OC(C)=O)c1ccccc1
Activity [2]: inactive

CC(=O)O[C@@H](c1ccccc1)c1cc(OCCN2CCOCC2)c(C(N)=O)cn1
Activity [1]: Non-Toxic
Activity [2]: Active

NC(=O)c1cn(CCO)c(-c2ccccc2)cc1=O
Activity [1]: Non-Toxic
Activity [2]: Active

CC(C)CC(=O)O[C@@H](c1ccccc1)c1cc(OCCO)c(C(N)=O)cn1
Activity [2]: inactive

CC(=O)O[C@@H](c1ccccc1)c1cc(OCCO)c(C(=O)N(C)C)cn1
Activity [2]: inactive

CC(=O)O[C@@H](c1ccccc1)c1cc(=O)c(C(=O)NC(=O)CC(C)C)cn1CCO
Activity [2]: Active

CC(=O)O[C@@H](c1ccccc1)c1cc(OCCN(C)C)c(C(N)=O)cn1
Activity [1]: Non-Toxic
Activity [2]: Active

CC(=O)O[C@@H](c1ccccc1)c1cc(=O)c(C(N)=O)cn1CCN1CCCC1
Activity [2]: Active

CC(=O)O[C@@H](c1ccccc1)c1cc(OCc2cc(C(F)(F)F)cc(C(F)(F)F)c2)c(C(N)=O)cn1
Activity [2]: inactive

CC(=O)O[C@@H](c1ccccc1)c1cc(OCCN2CCCC2)c(C(N)=O)cn1
Activity [2]: Active

COCCOc1cc([C@@H](OC(C)=O)c2ccccc2)ncc1C(N)=O
Activity [2]: inactive

COc1ccc(Cn2cc(C(N)=O)c(=O)cc2[C@@H](OC(C)=O)c2ccccc2)cc1
Activity [2]: inactive

CC(=O)O[C@H](c1ccccc1)c1cc(OCCO)c(C(N)=O)cn1
Activity [2]: inactive

CC(=O)O[C@@H](c1ccccc1)c1cc(OCc2ccccc2)c(C(N)=O)cn1
Activity [2]: inactive

NC(=O)c1cnc([C@@H](O)c2ccccc2)cc1OCCO
Activity [2]: inactive

CC(=O)O[C@@H](c1ccccc1)c1cc(OCCO)c(C(N)=O)cn1
Activity [2]: Active
Activity [7]: Active
Activity [9]: Non-Toxic

CCOC(=O)COc1cc([C@@H](OC(C)=O)c2ccccc2)ncc1C(N)=O
Activity [1]: Non-Toxic
Activity [2]: Active
Activity [7]: Active
Activity [9]: Non-Toxic

CC(C)CC(=O)O[C@@H](c1ccccc1)c1cc(=O)c(C(N)=O)cn1CCO
Activity [2]: inactive
